ChEMBL document CHEMBL5104108, “Concise synthesis and biological activity evaluation of novel pyrazinyl-aryl urea derivatives against several cancer cell lines, which can especially induce T24 apoptotic and necroptotic cell death” (RSC Med Chem, 2022)
Calls of active or inactive are those of the source. No cut-off for these calls is given here.

How the values were obtained:
T-24 [1] = assay: Antiproliferative activity against human T24 cells measured after 48 hrs by MTT assay; assay type: functional, cell-based; details: T-24, 48 h
Summary of the method: (§1)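 Cells seeded 5 × 10^3 per well, grown overnight at 37 °C, then exposed to compound at final 1–40 μM (1, 2.5, 5, 7.5, 10, 12.5, 15, 20, 30, 40 μM) for the stated period. MTT added, 4 h at 37 °C, formazan dissolved in DMSO, absorbance read. IC50 = concentration killing 50% of cells relative to untreated control; mean ± S.D. of four independent experiments.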

[2] = Selectivity index, ratio IC50 for antiproliferative activity against human HCV-29 cells over IC50 for antiproliferative activity against human T24 cells; assay type: toxicity, cell-based; details: HCV-29 cells versus T24 cells
Summary of the method: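 MTT assay, 48 h exposure at final 1–40 μM in T24 and normal bladder epithelial HCV29 cells (5 × 10^3/well, seeded overnight, 37 °C). MTT added for 4 h and formazan dissolved in DMSO. IC50 taken relative to untreated control, four parallel samples. SI = IC50(HCV29)/IC50(T24).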

HepG2 = assay: Antiproliferative activity against human HepG2 cells measured after 48 hrs by MTT assay; assay type: functional, cell-based; details: HepG2, 48 h; summary of the method: as §1
MGC-803 = assay: Antiproliferative activity against human MGC-803 cells measured after 48 hrs by MTT assay; assay type: functional, cell-based; details: MGC-803, 48 h; summary of the method: as §1
[3] = Antiproliferative activity against human HCV-29 cells measured after 48 hrs by MTT assay; assay type: functional, cell-based; details: HCV-29, 48 h; summary of the method: as §1
[4] = Absorption rate constant in Sprague-Dawley rat at 12 mg/kg, IG measured HPLC analysis; assay type: ADME, organism-based; details: in vivo, po
[5] = MRT (0 to 48 hrs) in Sprague-Dawley rat at 12 mg/kg, IG measured HPLC analysis; assay type: ADME, organism-based; details: in vivo, po
Summary of the method: (§2)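 Fasted (12 h) male-unspecified Sprague-Dawley rats (250 ± 20 g), n = 6 per group. Single intragastric dose of suspension (2 mg mL−1 in Tween 80/0.9% NaCl 1.5:5 v/v). Orbital blood drawn at 0.5–48 h and plasma assayed by reversed-phase C18 HPLC-UV. One-compartment fit, weight 1.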

T-24 [6] = assay: Down-regulation of MLKL expression in human T24 cells at 7.5 to 10 uM measured after 16 hrs by Western blot analysis; assay type: functional, cell-based; details: dose 7.5-10 µM
Summary of the method: (§3)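 T24 cells co-incubated 16 h with or without Nec-1 (60 μM). Lysates quantified by BCA, 40 μg protein resolved by SDS-PAGE, transferred to PVDF, probed with primary and peroxidase-conjugated secondary antibodies, detected by ECL. Band gray values normalized to β-actin loading control.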

T-24 [7] = assay: Down-regulation of p-MLKL expression in human T24 cells at 7.5 to 10 uM measured after 16 hrs by Western blot analysis; assay type: functional, cell-based; details: dose 7.5-10 µM; summary of the method: as §3
[8] = Clearance in Sprague-Dawley rat at 12 mg/kg, IG measured HPLC analysis; assay type: ADME, organism-based; details: in vivo, po
T-24 [9] = assay: Down-regulation of RIPK3 expression in human T24 cells at 7.5 to 10 uM measured after 16 hrs by Western blot analysis; assay type: functional, cell-based; details: dose 7.5-10 µM; summary of the method: as §3
[10] = Half-life in Sprague-Dawley rat at 12 mg/kg, IG measured HPLC analysis; assay type: ADME, organism-based; details: in vivo, po
[11] = Tmax in Sprague-Dawley rat at 12 mg/kg, IG measured HPLC analysis; assay type: ADME, organism-based; details: in vivo, po; summary of the method: as §2
T-24 [12] = assay: Down-regulation of RIPK1 expression in human T24 cells at 7.5 to 10 uM measured after 16 hrs by Western blot analysis; assay type: functional, cell-based; details: dose 7.5-10 µM; summary of the method: as §3
[13] = AUC (0 to 48 hrs) in Sprague-Dawley rat at 12 mg/kg, IG measured HPLC analysis; assay type: ADME, organism-based; design: time < 48 hr, dose 12 mg/kg, route ig; details: in vivo, po
[14] = AUMC in Sprague-Dawley rat at 12 mg/kg, IG measured HPLC analysis; assay type: ADME, organism-based; details: in vivo, po
T-24 [15] = assay: Down-regulation of p-RIPK3 expression in human T24 cells at 7.5 to 10 uM measured after 16 hrs by Western blot analysis; assay type: functional, cell-based; details: dose 7.5-10 µM; summary of the method: as §3
T-24 [16] = assay: Down-regulation of p-RIPK1 expression in human T24 cells at 7.5 to 10 uM measured after 16 hrs by Western blot analysis; assay type: functional, cell-based; details: dose 7.5-10 µM; summary of the method: as §3
[17] = Cmax in Sprague-Dawley rat at 12 mg/kg, IG measured HPLC analysis; assay type: ADME, organism-based; design: dose 12 mg/kg, route ig; details: in vivo, po
T-24 [18] = assay: Down-regulation of RIPK2 expression in human T24 cells at 7.5 to 10 uM measured after 16 hrs by Western blot analysis; assay type: functional, cell-based; details: dose 7.5-10 µM; summary of the method: as §3

IC50 (HepG2) | IC50 (MGC-803) | Compound | IC50 (T-24 [1]) | SI [2] | IC50 [3] | further results
9.29 µM | 10.1 µM | Cc1ccc(NC(=O)Nc2cccc(CNc3nccnc3Cl)c2)c(C)c1 | 9.23 µM | 2.58 | 23.8 µM | 
15.3 µM | 14 µM | Cc1ccccc1NC(=O)Nc1cccc(CNc2nccnc2Cl)c1 | 13.6 µM | 2.47 | 33.6 µM | 
8.35 µM | 4.98 µM | O=C(Nc1ccc(Cl)cc1)Nc1cccc(CNc2nccnc2Cl)c1 | 5.47 µM | 3.54 | 19.4 µM | 
18.4 µM | 23.4 µM | O=C(Nc1cccc(CNc2nccnc2Cl)c1)NC1CCCC1 | > 40 µM |  | > 40 µM | 
> 40 µM | > 40 µM | O=C(Nc1cccc(CNc2nccnc2Cl)c1)NC1CCCCC1 | > 40 µM |  | > 40 µM | 
11.2 µM | 14.6 µM | Cc1cccc(NC(=O)Nc2cccc(CNc3nccnc3Cl)c2)c1 | 9.57 µM | 2.96 | 28.3 µM | 
15.1 µM | 12.3 µM | CS(=O)(=O)c1ccc(NC(=O)Nc2cccc(CNc3nccnc3Cl)c2)cc1 | 29.3 µM |  | > 40 µM | 
6.21 µM | 7.29 µM | O=C(Nc1cccc(CNc2nccnc2Cl)c1)Nc1cccc(C(F)(F)F)c1 | 5.08 µM | 5.64 | 28.7 µM | 
8.56 µM | 7.13 µM | O=C(Nc1cccc(CNc2nccnc2Cl)c1)Nc1ccccc1Cl | 6.68 µM | 4.21 | 28.1 µM | 
> 40 µM | 32.7 µM | O=C(Nc1cccc(CNc2nccnc2Cl)c1)Nc1cccc2ccccc12 | > 40 µM |  | > 40 µM | 
11.5 µM | 11.9 µM | Cc1ccc(NC(=O)Nc2cccc(CNc3nccnc3Cl)c2)cc1 | 9.82 µM | 2.05 | 20.1 µM | 
13.7 µM | 12.2 µM | COc1ccccc1NC(=O)Nc1cccc(CNc2nccnc2Cl)c1 | 10.4 µM | 1.74 | 18.2 µM | 
12 µM | 9.24 µM | COc1ccc(NC(=O)Nc2cccc(CNc3nccnc3Cl)c2)cc1 | 9.82 µM | 2.13 | 20.9 µM | 
7.55 µM | 4.82 µM | CC(C)(C)c1ccc(NC(=O)Nc2cccc(CNc3nccnc3Cl)c2)cc1 | 6.01 µM | 2.54 | 15.3 µM | 
9.14 µM | 5.33 µM | O=C(Nc1cccc(Cl)c1)Nc1cccc(CNc2nccnc2Cl)c1 | 6.81 µM | 3.14 | 21.4 µM | 
7.86 µM | 9.37 µM | CCc1ccccc1NC(=O)Nc1cccc(CNc2nccnc2Cl)c1 | 8.72 µM | 1.88 | 16.4 µM | 
 |  | Nc1ccn([C@@H]2O[C@H](CO)[C@@H](O)C2(F)F)c(=O)n1 [GEMCITABINE] |  | 2.12 | 21.5 µM | 
10.5 µM | 6.44 µM | O=C(Nc1cccc(CNc2nccnc2Cl)c1)Nc1ccccc1F | 7.45 µM | 3.37 | 25.1 µM | 
6.17 µM | 4.97 µM | O=C(Nc1cccc(CNc2nccnc2Cl)c1)Nc1ccc(Cl)c(Cl)c1 | 5.21 µM | 5.22 | 27.2 µM | 
11.3 µM | 17.5 µM | Cc1ccc(NC(=O)Nc2cccc(CNc3nccnc3Cl)c2)cc1Cl | 7.39 µM | 2.91 | 21.5 µM | 
7.05 µM | 7.24 µM | CCOc1ccc(NC(=O)Nc2cccc(CNc3nccnc3Cl)c2)cc1 | 9.08 µM | 3.36 | 30.5 µM | 
10.4 µM | 9.46 µM | CNC(=O)c1cc(Oc2ccc(NC(=O)Nc3ccc(Cl)c(C(F)(F)F)c3)c(F)c2)ccn1 [REGORAFENIB] | 5.98 µM | 2.16 | 12.9 µM | Ka [4]: 0.138 h⁻¹; MRT last [5]: 7.29 h; Activity (T-24 [6]): Active; Activity (T-24 [7]): Active; CL/F [8]: 0.986 mL/min; Activity (T-24 [9]): Active; half-life [10]: 5.06 h; Tmax [11]: 8.07 h; Activity (T-24 [12]): Active; AUC(0-t) at 48 h [13]: 50700 ng·h/mL; AUMC [14]: 737185 hr2.ng/ml; Activity (T-24 [15]): Active; Activity (T-24 [16]): Active; Cmax [17]: 3100 ng/mL; Activity (T-24 [18]): Active
10.7 µM | 9.87 µM | Cc1ccc(NC(=O)Nc2cccc(CNc3nccnc3Cl)c2)cc1C | 8.93 µM | 1.43 | 12.8 µM | 
6.72 µM | 7.48 µM | O=C(Nc1cccc(CNc2nccnc2Cl)c1)Nc1ccc(Cl)cc1Br | 6.65 µM | 3.61 | 24 µM | 
7.23 µM | 6.43 µM | O=C(Nc1cccc(CNc2nccnc2Cl)c1)Nc1ccc(Cl)cc1Cl | 5.74 µM | 4.42 | 25.4 µM | 
6.75 µM | 5.02 µM | O=C(Nc1cccc(CNc2nccnc2Cl)c1)Nc1ccc(F)c(Cl)c1 | 4.99 µM | 4.94 | 24.7 µM | 
15.6 µM | 16.3 µM | O=C(Nc1ccccc1)Nc1cccc(CNc2nccnc2Cl)c1 | 19.8 µM | 1.83 | 36.2 µM | 
10.8 µM | 6.13 µM | CCc1cccc(CC)c1NC(=O)Nc1cccc(CNc2nccnc2Cl)c1 | 6.39 µM |  | 18.7 µM | 
> 40 µM | 11.5 µM | CN(C)c1ccc(NC(=O)Nc2cccc(CNc3nccnc3Cl)c2)cc1 | 20.2 µM |  | > 40 µM | 
